The source of these data is paper PMC12413468 (Communications Biology, 2025).

Assay [1] relates to Cavin1 Tyr156 phosphorylation in HDMEC. The assay can be described thus: Cavin1 Tyr156 phosphorylation, immunoblot in HDMEC. It counts as cell-based, human. The note with it: WNK1 siRNA 72 h or WNK463 1 µM 18 h. Summed up: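 HDMEC were grown in MCDB 131 with 10% FBS, 10 mM L-glutamine, 10 ng/ml EGF, 1 ug/mL hydrocortisone and penicillin/streptomycin, at 37 °C and 5% CO2. Lysates were made directly in SDS/β-mercaptoethanol sample buffer and immunoblotted for phospho-Cavin1 Tyr156 and total Cavin1. Data are means ± SEM; unpaired two-tailed t-test.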
For orientation: A western blot detects proteins with antibodies after separation by electrophoresis.

Assay [2] relates to A549 cells stably expressing TSC22D1-mNeonGreen. The assay can be described thus: TSC22D1-mNeonGreen localization, A549 cells. It counts as cell-based, human. The following applies: A549, WNK463 1 µM, 24 h. Summed up:
(§1)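 Stable lines came from a lentiviral vector carrying long-isoform TSC22D1 with a C-terminal mNeonGreen tag, transfected with Lipofectamine 3000. Cells were puromycin-selected and sorted by flow cytometry. Pan-WNK inhibitor was applied at 1 µM for 24 h. Cells on coverslips were fixed (4% PFA, 15 min, RT), permeabilised (0.1% Triton X-100, 4.5 min), blocked with 10% goat serum, stained with antibodies and Alexa secondaries (1:500), mounted with DAPI and imaged by confocal microscopy. In A549, endogenous OSR1 was co-stained.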

Assay [3] relates to TSC22D family mRNA in HDMEC. The assay can be described thus: qPCR of TSC22D family members in HDMEC. It counts as cell-based, human. The note with it: 1 µM WNK463, 14 hours, two replicates. (In general: Quantitative PCR measures a nucleic acid by following its amplification.)
The subject of assay [4] is HEK293T cells stably expressing TSC22D1-mNeonGreen. Briefly: TSC22D1-mNeonGreen localization, HEK293T cells. It counts as cell-based, human. The note with it: WNK463 1 µM, 24 h, confocal microscopy, n=1. In short, it runs like this: as §1
In assay [5] the test system is phospho-SPAK Ser373/phospho-OSR1 Ser325 in HDMEC. The assay can be described thus: phospho-SPAK/phospho-OSR1 immunoblot in HDMEC. It counts as cell-based, human. The following applies: WNK463 1 µM 18 h, unlike OSR1. In short, it runs like this: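 Endothelial cells (HDMEC) were kept in MCDB 131 with 10% FBS, 10 mM L-glutamine, 10 ng/ml EGF, 1 ug/mL hydrocortisone and antibiotics, at 37 °C and 5% CO2. Pan-WNK inhibitor was given at 1 µM for 18 h. Cells were harvested in SDS/DTT/β-mercaptoethanol sample buffer, then immunoblotted with an antibody recognising phospho-SPAK Ser373/phospho-OSR1 Ser325. Results are means ± SEM, compared by unpaired two-tailed t-test.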

Assay [6] relates to 3xFLAG-OSR1 / endogenous TSC22D1. It counts as binding, human. The following applies: HEK293T cells, 50 µM CCT blocking peptide, n = 3. In short, it runs like this:
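HEK293T cells were grown in DMEM with 10% FBS and expressed 3xFLAG-OSR1. Endogenous TSC22D1 was co-immunoprecipitated and detected by immunoblot. Three independent experiments.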

In the case of `CC(C)(C)NC(=O)c1cncn1C1CCN(c2ccc(-c3nnc(C(F)(F)F)o3)cn2)CC1` [WNK463], in assay [1], the “total Cavin1 protein amount” value was “little change”. The TSC22D1 puncta entry in assay [2] (confocal microscopy, n = 3) is reported as “induced TSC22D1 puncta”; in assay [4] it was “induced TSC22D1 puncta”. Also, the “localization of endogenous OSR1” value in assay [2] (immunofluorescence) was “colocalized in puncta with tagged TSC22D1”. Moreover, the “mRNA amounts of TSC22D family members” value in assay [3] was “altered mRNA amounts of TSC22D family members”. The “phosphorylation of SPAK” value in assay [5] is “resistant”.
For the compound “NH3^+-SAGRRFIVSPVPE-COO^− [SAGRRFIVSPVPE (WT)]”, the “association of endogenous TSC22D1 with 3xFLAG-OSR1” value in assay [6] was “prevented their association”.
